# Laboratory results reported in ChEMBL document CHEMBL4428066, “Small Molecule Reversible Inhibitors of Bruton's Tyrosine Kinase (BTK): Structure-Activity Relationships Leading to the Identification of 7-(2-Hydroxypropan-2-yl)-4-[2-methyl-3-(4-oxo-3,4-dihydroquinazolin-3-yl)phenyl]-9H-carbazole-1-carboxamide (BMS-935177)” (J Med Chem, 2016).
# Active and inactive are the calls of the source. The calls are words filed in the database; no cut-off is given here.
# Key:
# Homo sapiens = organism: Homo sapiens; test: Selectivity ratio of IC50 for GST-tagged human recombinant LCK using FITC-AHAEGIYLFKKK-NH2 as substrate to IC50 for His-tagged full length human recombinant BTK expressed in baculovirus
# Method in brief: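 Fold selectivity is the LCK enzyme IC50 divided by the BTK enzyme IC50. The footnotes give each IC50 as the mean of three (or at least three) determinations, with some as single determinations.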
# [1] = Cmax in Balb/C mouse at 10 mg/kg, po; assay type: ADME, organism-based; parameters: dose 10 mg/kg, route oral; conditions: in vivo
# Method in brief: (§1)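 Male Balb/C mice dosed orally once at 10 mg/kg in PEG300/TPGS/ethanol (90/5/5 v/v/v).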
# [2] = AUC (0 to 24 hrs) in Balb/C mouse at 10 mg/kg, po; assay type: ADME, organism-based; parameters: time < 24 hr, dose 10 mg/kg, route oral; conditions: in vivo; method in brief: as §1
# [3] = molecular target: T1, Tyrosine-protein kinase BTK (Homo sapiens, UniProt Q06187); test: Inhibition of BTK in human RamosB cells assessed as suppression of BCR/anti-IgM stimulated calcium flux pre-incubated for 1 hr followed by BCR/anti-IgM stimulation; assay type: cell-based
# [4] = molecular target: T1, Tyrosine-protein kinase BTK; test: Inhibition of His-tagged full length human recombinant BTK expressed in baculovirus using fluoresceinated peptide substrate after 60 mins by fluorescent electrophoretic separation
# [5] = Drug metabolism in rat liver microsomes assessed as aniline metabolite formation; assay type: ADME, Microsome
# Method in brief: (§2)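 Compounds were incubated with human or rat liver microsomes. Metabolites were profiled for hydrolysis to the aniline and, where applicable, for N-dealkylation giving the bis-aniline.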
# [6] = Permeability of the compound at pH 7 by PAMPA; assay type: ADME; conditions: for Papp: read-out: permeability
# [7] = Drug metabolism in human liver microsomes assessed as aniline metabolite formation; assay type: ADME, Microsome; method in brief: as §2
# Mus musculus = test: Decrease in anti-KLH IgM titers in chronic Balb/C mouse KLH antibody response model at 30 mg/kg, po administered through oral gavage after 14 days by ELISA; assay type: functional, organism-based; conditions: in the assay text read “IgG” for “IgM”
# Method in brief: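 Chronic KLH challenge model in mice with compound given by mouth. Anti-KLH IgM appears in the first week after challenge. Switching to IgG anti-KLH is evident by day 14.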
# [8] = Stability in mouse liver microsomes; assay type: ADME, Microsome
# [9] = Drug metabolism in human liver microsomes assessed as bis-aniline metabolite formation; assay type: ADME, Microsome; method in brief: as §2
# [10] = Drug metabolism in rat liver microsomes assessed as bis-aniline metabolite formation; assay type: ADME, Microsome; method in brief: as §2
# [11] = Toxicity in mouse administered orally as multiple day dosing schedule; conditions: in vivo, po
# T1 sequence (Q06187 whole entry): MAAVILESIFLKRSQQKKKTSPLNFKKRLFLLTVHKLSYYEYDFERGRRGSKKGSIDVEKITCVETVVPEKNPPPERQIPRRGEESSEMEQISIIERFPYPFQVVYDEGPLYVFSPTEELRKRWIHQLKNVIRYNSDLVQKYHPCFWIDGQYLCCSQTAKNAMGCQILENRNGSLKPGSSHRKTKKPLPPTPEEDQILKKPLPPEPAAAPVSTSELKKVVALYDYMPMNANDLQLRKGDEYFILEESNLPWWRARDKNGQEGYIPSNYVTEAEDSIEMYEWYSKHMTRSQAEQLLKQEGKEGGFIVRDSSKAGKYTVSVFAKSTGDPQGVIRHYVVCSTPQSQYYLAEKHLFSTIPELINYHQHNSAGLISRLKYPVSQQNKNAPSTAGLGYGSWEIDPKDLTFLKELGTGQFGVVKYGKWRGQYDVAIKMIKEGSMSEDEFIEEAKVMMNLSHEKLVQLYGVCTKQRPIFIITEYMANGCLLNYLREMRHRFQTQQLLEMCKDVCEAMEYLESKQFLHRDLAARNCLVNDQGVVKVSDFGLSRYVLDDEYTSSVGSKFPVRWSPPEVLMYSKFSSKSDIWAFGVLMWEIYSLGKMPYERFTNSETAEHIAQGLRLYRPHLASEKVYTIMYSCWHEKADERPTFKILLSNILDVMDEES
Ratio IC50 (Homo sapiens),Cmax [1] [µM],AUC(0-t) at 24 h [2] [µM·h],IC50 [3] [nM],IC50 [4] [nM],Drug metabolism [5],Papp [6] [×10⁻⁶ cm/s],Drug metabolism [7],Stability [8],Drug metabolism [9],Drug metabolism [10],permeability [6],SMILES,Activity (Mus musculus),Activity [11]
89,8.06,120,24,2,–,–,–,–,–,–,–,Cc1c(-c2ccc(C(N)=O)c3[nH]c4cc(C(C)(C)O)ccc4c23)cccc1-n1cnc2cc(F)ccc2c1=O,–,–
44,–,–,144,5,–,–,–,–,–,–,–,Cc1c(-c2ccc(C(N)=O)c3[nH]c4cc(C(C)(C)O)ccc4c23)cccc1-n1ccc2ccccc2c1=O,–,–
52,9.77,113,40,7,–,–,–,–,–,–,–,Cc1c(-c2ccc(C(N)=O)c3[nH]c4cc(C(C)(C)O)ccc4c23)cccc1-n1cnc2ccc(F)cc2c1=O,–,–
9,1.57,5,–,9,Metabolite_Detected,58.7,Metabolite_Detected,–,–,–,–,Cc1c(NC(=O)c2ccc(F)cn2)cccc1-c1ccc(C(N)=O)c2[nH]c3cc(C(=O)N4CCN(C)CC4)ccc3c12,–,–
–,2.1,19,–,–,–,–,–,–,–,–,–,CC(C)(O)c1ccc2c(c1)[nH]c1c(C(N)=O)ccc(-c3cccc(-n4cnc5ccccc5c4=O)c3F)c12,–,–
48,4.41,41,48,2,–,–,–,Stable,–,–,–,Cc1c(-c2ccc(C(N)=O)c3[nH]c4cc(C(C)(C)O)ccc4c23)cccc1N1Cc2ccc(F)cc2C1=O,inactive,–
25,–,–,154,5,–,–,–,–,–,–,–,Cc1c(-c2ccc(C(N)=O)c3[nH]c4cc(C(C)(C)O)ccc4c23)cccc1N1Cc2ccccc2C1=O,–,–
146,4.65,14,22,3,–,–,–,–,–,–,–,Cc1c(-c2ccc(C(N)=O)c3[nH]c4cc(CO)ccc4c23)cccc1-n1cnc2ccccc2c1=O,–,–
88,6.85,63,34,2,–,–,–,–,–,–,–,Cc1c(-c2ccc(C(N)=O)c3[nH]c4cc(C(C)(C)O)ccc4c23)cccc1-n1cnc2c(F)cccc2c1=O,–,–
61,7.96,36,–,11,Metabolite_Detected,–,Metabolite_Detected,–,Metabolite_Detected,Metabolite_Detected,Impermeable,Cc1c(NC(=O)c2ccc(F)cc2)cccc1-c1ccc(C(N)=O)c2[nH]c3cc(NC(C)C)ccc3c12,–,Toxic
15,0.09,0.4,–,5,–,14.7,–,–,–,–,–,Cc1c(NC(=O)c2ccc(F)cc2)cccc1-c1ccc(C(N)=O)c2[nH]c3cc(C(=O)N4CCN(C)CC4)ccc3c12,–,–
33,–,–,26,3,–,–,–,–,–,–,–,Cc1c(-c2ccc(C(N)=O)c3[nH]c4cc(C(C)(C)O)ccc4c23)cccc1N1CCc2ccccc2C1=O,–,–
14,0.178,0.3,238,5,–,–,–,–,–,–,–,Cc1c(-c2ccc(C(N)=O)c3[nH]c4cc(C(=O)N5CCN(C)CC5)ccc4c23)cccc1N1Cc2ccccc2C1=O,–,–
61,6.74,58,18,5,–,–,–,–,–,–,–,Cc1c(-c2ccc(C(N)=O)c3[nH]c4cc(C(C)(C)O)ccc4c23)cccc1-n1cnc2cccc(F)c2c1=O,–,–
